Laboratory results taken from publication PMC3938282 (Journal of the American Chemical Society, 2013).

Assays:
[1] = system: 308 human kinases; conditions: cited from earlier work; for share of all protein kinases targeted (same metric, more than 80% inhibition): 500 nM
[2] = target: Src-WT (Gallus gallus, UniProt P00523); assay: in vitro kinase inhibition, seven-point dose-response; type: biochemical
[3] = target: Src-AS1 (Gly gatekeeper) (Gallus gallus, UniProt P00523, T338G); assay: as above; type: biochemical
[4] = target: Src-AS2 (Ala gatekeeper) (Gallus gallus, UniProt P00523, T338A); assay: as above; type: biochemical
[5] = target: CK1ε (Homo sapiens, UniProt P49674); assay: in vitro IC50 against PP-sensitive WT kinases; type: biochemical; conditions: read-out: IC50 CK1ε; mean ± SEM
Procedure, shortened: (§1)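 In vitro kinase inhibition. IC50 derived from a seven-point dose-response of test compound; values reported as mean with standard error of the mean.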

[6] = target: CKδ (Homo sapiens, UniProt P48730); assay: in vitro IC50 against PP-sensitive WT kinases; type: biochemical; conditions: read-out: IC50 CKδ; mean ± SEM
Procedure, shortened: as §1

[7] = target: Pkd1 (Homo sapiens, UniProt Q15139); assay: in vitro IC50 against PP-sensitive WT kinases; type: biochemical; conditions: read-out: IC50 Pkd1; mean ± SEM
Procedure, shortened: as §1

[8] = target: Pkd2 (Homo sapiens, UniProt Q9BZL6); assay: in vitro IC50 against PP-sensitive WT kinases; type: biochemical; conditions: read-out: IC50 Pkd2; mean ± SEM
Procedure, shortened: as §1

[9] = target: Ack (Homo sapiens, UniProt Q07912); assay: in vitro IC50 against PP-sensitive WT kinases; type: biochemical; conditions: read-out: IC50 Ack; mean ± SEM
Procedure, shortened: as §1

[10] = target: EphA1 (Homo sapiens, UniProt P21709); assay: in vitro IC50 against PP-sensitive WT kinases; type: biochemical; conditions: read-out: IC50 EphA1; mean ± SEM
Procedure, shortened: as §1

[11] = target: Ptk6 (Homo sapiens, UniProt Q13882); assay: in vitro IC50 against PP-sensitive WT kinases; type: biochemical; conditions: read-out: IC50 Ptk6; mean ± SEM
Procedure, shortened: as §1

[12] = target: Ret (Homo sapiens, UniProt P07949); assay: in vitro IC50 against PP-sensitive WT kinases; type: biochemical; conditions: read-out: IC50 Ret; mean ± SEM
Procedure, shortened: as §1

[13] = system: 308 human kinases; assay: kinase panel inhibition profiling; type: biochemical; conditions: 1 µM
Procedure, shortened: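 Single-point profiling of 308 human kinases: fraction of each kinase's activity inhibited by test compound at 1µM.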

[14] = system: v-Src-AS1; assay: inhibition of tyrosine phosphorylation in stably transfected 3T3 cells; type: cell-based, mouse
[15] = system: v-Src-WT; assay: as above; type: cell-based, mouse
[16] = system: EphA4-AS1; assay: EphA4 auto-phosphorylation in transfected HEK-293T cells; type: cell-based
[17] = system: Pkd1-AS1; assay: Pkd auto-phosphorylation at S916 in transfected HEK-293T cells; type: cell-based; conditions: 625nM - 10µM
Procedure, shortened: (§2)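 HEK-293T cells transiently transfected with Pkd1-WT or Pkd1-AS1. Cells treated with test compound across 625nM - 10µM, then assessed for Pkd auto-phosphorylation at S916.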

[18] = target: T1, Pkd1-WT (Homo sapiens, UniProt Q15139); assay: as above; type: cell-based; conditions: 625nM - 10µM
Procedure, shortened: as §2

[19] = system: Pkd1-AS2; assay: Pkd1-AS2 inhibition in cells; type: cell-based
[20] = target: Kif5b-Ret-AS2 (Homo sapiens, UniProt P07949+P33176, V804A); assay: Ret auto-phosphorylation at Y905 in 3T3 mouse cells; type: cell-based
Procedure, shortened: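 Mouse 3T3 cells expressing Kif5b-Ret-AS2 or Kif5b-Ret-WT were exposed to test compound at 10µM, 3.3µM and 1.1µM. Read-out was Ret auto-phosphorylation at Y905.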

[21] = target: EphA4-WT (Homo sapiens, UniProt P54764); assay: EphA4 auto-phosphorylation in transfected HEK-293T cells; type: cell-based
[22] = target: T1, Pkd1-WT; conditions: cited from earlier work
[23] = target: Kif5b-Ret-WT (Homo sapiens, UniProt P07949+P33176); conditions: cited from earlier work
[24] = N12-butylamine derivative of the C7-iso-butyl staralog

T1 sequence (Q15139 whole entry): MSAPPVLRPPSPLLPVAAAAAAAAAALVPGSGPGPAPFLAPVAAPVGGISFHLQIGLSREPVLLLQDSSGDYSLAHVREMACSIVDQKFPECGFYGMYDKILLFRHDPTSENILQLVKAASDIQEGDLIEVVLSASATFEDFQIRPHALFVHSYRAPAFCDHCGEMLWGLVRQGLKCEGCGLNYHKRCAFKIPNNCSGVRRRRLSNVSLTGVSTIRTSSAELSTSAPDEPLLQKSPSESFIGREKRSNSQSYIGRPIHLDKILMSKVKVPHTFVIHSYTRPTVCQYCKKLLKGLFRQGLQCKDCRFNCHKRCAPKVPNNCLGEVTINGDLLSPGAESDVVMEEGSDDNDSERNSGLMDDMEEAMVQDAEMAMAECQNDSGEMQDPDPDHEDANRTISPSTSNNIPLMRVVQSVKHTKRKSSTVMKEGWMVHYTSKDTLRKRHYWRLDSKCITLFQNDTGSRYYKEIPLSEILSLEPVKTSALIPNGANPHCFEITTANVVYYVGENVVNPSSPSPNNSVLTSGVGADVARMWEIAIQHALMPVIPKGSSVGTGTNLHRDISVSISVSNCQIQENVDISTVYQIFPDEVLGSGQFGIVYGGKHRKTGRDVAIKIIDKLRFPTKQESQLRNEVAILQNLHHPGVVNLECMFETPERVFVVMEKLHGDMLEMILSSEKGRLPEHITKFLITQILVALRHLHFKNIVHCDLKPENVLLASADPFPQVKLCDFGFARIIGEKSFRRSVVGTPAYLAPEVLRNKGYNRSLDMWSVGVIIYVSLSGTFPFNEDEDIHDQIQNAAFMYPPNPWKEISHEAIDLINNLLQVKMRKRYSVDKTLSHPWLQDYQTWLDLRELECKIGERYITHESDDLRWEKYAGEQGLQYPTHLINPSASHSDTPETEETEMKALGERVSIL
Sequence of Kif5b-Ret-AS2 (P07949 713-1063 V804A limits assumed, one chain of several): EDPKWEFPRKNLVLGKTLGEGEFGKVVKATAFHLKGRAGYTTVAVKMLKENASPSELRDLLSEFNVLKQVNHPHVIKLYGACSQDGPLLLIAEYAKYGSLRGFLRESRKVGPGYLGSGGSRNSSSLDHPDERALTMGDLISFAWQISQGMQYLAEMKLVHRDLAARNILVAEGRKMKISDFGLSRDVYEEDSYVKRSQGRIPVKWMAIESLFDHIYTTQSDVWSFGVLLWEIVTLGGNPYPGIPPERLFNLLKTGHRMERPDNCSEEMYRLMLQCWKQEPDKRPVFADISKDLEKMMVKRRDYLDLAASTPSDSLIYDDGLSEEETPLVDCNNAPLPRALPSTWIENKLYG
Sequence of Pkd1 (Q15139 whole entry): as the sequence (Q15139 whole entry) above
Sequence of Pkd2 (Q9BZL6 whole entry): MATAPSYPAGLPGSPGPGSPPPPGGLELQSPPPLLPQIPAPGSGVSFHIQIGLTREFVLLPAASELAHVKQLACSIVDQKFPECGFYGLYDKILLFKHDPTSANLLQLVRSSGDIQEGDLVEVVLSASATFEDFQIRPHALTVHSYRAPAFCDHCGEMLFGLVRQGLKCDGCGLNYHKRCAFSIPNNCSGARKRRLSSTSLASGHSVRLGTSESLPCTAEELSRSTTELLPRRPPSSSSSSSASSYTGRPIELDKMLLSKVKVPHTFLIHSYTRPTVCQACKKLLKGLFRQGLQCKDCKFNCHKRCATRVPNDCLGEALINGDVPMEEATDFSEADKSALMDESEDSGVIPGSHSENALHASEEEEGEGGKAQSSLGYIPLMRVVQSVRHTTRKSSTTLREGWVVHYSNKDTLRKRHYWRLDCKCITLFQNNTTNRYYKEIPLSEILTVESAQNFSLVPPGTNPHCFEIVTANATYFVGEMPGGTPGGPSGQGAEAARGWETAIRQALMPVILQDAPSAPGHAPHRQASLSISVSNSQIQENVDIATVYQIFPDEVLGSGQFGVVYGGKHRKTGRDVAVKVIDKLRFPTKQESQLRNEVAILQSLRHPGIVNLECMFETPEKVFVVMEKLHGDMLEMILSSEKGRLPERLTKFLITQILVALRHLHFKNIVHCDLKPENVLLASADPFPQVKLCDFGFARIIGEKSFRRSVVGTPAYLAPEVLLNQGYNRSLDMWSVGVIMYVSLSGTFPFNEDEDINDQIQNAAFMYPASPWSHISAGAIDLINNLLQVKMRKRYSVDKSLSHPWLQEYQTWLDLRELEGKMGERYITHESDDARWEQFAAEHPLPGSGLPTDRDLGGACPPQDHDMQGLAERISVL
Sequence of Kif5b-Ret-WT (P07949 713-1063 limits assumed, one chain of several): as the sequence (P07949 713-1063 V804A limits assumed, one chain of several) above, with A92V counted along it
Sequence of Ack (Q07912 whole entry): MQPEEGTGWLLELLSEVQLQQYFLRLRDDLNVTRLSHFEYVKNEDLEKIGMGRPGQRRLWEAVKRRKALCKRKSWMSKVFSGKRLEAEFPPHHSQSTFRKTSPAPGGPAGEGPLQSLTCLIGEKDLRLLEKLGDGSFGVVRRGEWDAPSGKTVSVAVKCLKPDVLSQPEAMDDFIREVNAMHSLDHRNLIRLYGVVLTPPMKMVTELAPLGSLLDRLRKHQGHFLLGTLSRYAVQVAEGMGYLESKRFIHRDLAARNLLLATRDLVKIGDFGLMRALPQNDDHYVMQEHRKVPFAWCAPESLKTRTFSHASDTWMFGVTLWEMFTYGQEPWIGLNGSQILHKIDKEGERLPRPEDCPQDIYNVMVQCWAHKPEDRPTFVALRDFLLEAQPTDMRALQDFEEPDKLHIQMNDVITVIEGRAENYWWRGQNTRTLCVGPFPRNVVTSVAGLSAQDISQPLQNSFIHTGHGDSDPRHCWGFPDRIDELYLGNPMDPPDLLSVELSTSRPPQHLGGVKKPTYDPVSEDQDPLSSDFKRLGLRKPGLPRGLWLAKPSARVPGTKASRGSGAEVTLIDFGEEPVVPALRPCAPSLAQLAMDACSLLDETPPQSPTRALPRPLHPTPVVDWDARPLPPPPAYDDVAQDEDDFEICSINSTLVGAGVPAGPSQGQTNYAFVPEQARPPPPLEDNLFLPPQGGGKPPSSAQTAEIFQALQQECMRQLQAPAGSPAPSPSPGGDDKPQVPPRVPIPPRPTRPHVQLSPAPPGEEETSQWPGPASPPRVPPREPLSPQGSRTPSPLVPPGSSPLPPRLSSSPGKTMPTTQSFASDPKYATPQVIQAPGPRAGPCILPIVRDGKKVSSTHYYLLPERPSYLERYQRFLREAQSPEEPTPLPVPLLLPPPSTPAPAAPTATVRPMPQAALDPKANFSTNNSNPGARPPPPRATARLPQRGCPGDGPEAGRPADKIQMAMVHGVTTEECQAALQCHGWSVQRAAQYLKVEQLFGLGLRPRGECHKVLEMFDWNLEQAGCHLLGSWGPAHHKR
Sequence of CKδ (P48730 whole entry): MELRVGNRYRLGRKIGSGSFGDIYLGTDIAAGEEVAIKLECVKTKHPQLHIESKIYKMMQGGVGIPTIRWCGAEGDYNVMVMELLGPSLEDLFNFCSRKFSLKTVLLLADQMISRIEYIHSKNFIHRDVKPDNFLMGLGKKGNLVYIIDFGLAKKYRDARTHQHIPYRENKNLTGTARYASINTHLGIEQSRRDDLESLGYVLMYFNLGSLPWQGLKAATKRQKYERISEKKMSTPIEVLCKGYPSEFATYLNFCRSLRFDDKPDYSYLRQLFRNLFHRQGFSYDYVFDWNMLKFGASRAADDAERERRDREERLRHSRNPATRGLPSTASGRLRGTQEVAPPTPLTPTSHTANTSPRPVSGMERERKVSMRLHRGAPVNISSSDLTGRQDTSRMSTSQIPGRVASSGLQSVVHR
Sequence of Ptk6 (Q13882 whole entry): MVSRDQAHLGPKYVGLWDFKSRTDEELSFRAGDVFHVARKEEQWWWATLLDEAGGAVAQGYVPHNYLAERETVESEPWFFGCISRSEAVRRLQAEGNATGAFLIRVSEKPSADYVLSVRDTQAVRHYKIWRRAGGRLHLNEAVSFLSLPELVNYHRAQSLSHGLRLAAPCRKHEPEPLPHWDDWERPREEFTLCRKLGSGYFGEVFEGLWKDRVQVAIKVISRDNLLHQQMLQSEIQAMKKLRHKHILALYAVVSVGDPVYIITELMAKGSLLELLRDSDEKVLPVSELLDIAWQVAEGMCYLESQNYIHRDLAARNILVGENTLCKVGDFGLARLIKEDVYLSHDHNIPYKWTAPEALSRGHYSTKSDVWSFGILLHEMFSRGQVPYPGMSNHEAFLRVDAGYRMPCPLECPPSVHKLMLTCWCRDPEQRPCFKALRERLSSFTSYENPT
Sequence of CK1ε (P49674 whole entry): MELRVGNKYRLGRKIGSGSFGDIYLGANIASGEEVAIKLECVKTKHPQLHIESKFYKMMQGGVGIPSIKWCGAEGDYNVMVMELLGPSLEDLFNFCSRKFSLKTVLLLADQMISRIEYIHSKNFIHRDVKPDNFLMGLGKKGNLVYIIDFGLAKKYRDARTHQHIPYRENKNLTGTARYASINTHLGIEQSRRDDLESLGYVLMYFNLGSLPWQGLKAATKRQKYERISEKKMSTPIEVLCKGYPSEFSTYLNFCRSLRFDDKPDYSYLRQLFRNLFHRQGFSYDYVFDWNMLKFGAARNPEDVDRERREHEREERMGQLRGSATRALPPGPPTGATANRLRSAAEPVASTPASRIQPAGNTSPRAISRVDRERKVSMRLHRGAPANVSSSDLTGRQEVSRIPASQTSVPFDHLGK

Cc1cccc(Cc2nn(C(C)(C)C)c3ncnc(N)c23)c1 [Star 3MB-PP1, 3MB-PP1]
share of kinases inhibited by more than 80% [1]: 1.2%

CC(C)C[C@@H]1NC(=O)c2c1c1c3ccccc3n(CCCCN)c1c1[nH]c3ccccc3c21 [Star 12]
IC50 ([2]; read-out: IC50 toward Src-WT): > 5 µM
improvement in potency toward Src-AS1 [3, 24]: ~ ten-fold
improvement in potency toward Src-AS2 [4, 24]: ~ ten-fold
IC50 [5]: > 5 µM
IC50 [6]: > 5 µM
IC50 [7]: 3.3 µM
IC50 [8]: > 5 µM
IC50 [9]: 1.3 µM
IC50 [10]: > 5 µM
IC50 [11]: > 5 µM
IC50 [12]: > 5 µM
highest inhibition of any single kinase in the panel [13]: ≤ 80%
concentration giving robust inhibition of v-Src-AS1 mediated phosphorylation [14]: below 1 µM
relative potency against v-Src-AS1 in cells (in words) [14]: most potent inhibitor
effect on v-Src-WT-mediated phosphorylation (in words) [15]: little effect
activity towards EphA4-AS1 (in words) [16]: exhibited activity
activity towards Pkd1-AS1 (in words) [17]: potent Pkd-AS1 inhibitors
effect on Pkd1-WT activity (in words) [18]: do not affect Pkd1-WT activity
activity towards Pkd1-AS2 (in words) [19]: did not show activity
inhibition of Ret-AS2 autophosphorylation (in words) [20]: capable of inhibiting

CN[C@@H]1C[C@H]2O[C@@](C)([C@@H]1OC)n1c3ccccc3c3c4c(c5c6ccccc6n2c5c31)C(=O)NC4 [staurosporine]
share of all protein kinases targeted (same metric, more than 80% inhibition) [1]: 72%
share of protein kinases potently targeted [1]: ~ 80%

O=C1NCc2c1c1c3ccccc3[nH]c1c1[nH]c3ccccc3c21 [Star K252c, K252c, reference compound]
activity towards Src-WT (in words) [2]: complete loss of activity
activity/potency towards Src-AS1 (in words) [3]: complete loss of activity
activity towards Src-AS2 (in words) [4]: complete loss of activity

CC(C)C[C@@H]1NC(=O)c2c1c1c3ccccc3[nH]c1c1[nH]c3ccccc3c21 [Star 1]
activity/potency towards Src-AS1 (in words) [3]: most potent
concentration giving robust inhibition of v-Src-AS1 mediated phosphorylation [14]: below 1 µM
relative potency against v-Src-AS1 in cells (in words) [14]: weakest

COC(=O)[C@@]1(O)C[C@H]2O[C@]1(C)n1c3ccccc3c3c4c(c5c6ccccc6n2c5c31)C(=O)NC4 [Star K252a, K252a]
share of all protein kinases targeted (same metric, more than 80% inhibition) [1]: 49%

CC(C)(C)n1nc(Cc2cccc3ccccc23)c2c(N)ncnc21 [Star 1NM-PP1, 1NM-PP1]
share of kinases inhibited by more than 80% [1]: 1.2%

CC(C)(C)n1nc(-c2cccc3ccccc23)c2c(N)ncnc21 [Star 1NA-PP1, 1NA-PP1]
inhibition of EphA4-AS1 allele ([16]; at ≥2.5µM): greater than 90%
concentrations at which EphA4-WT activity is inhibited [21]: ≥ 2.5 µM
share of kinases inhibited by more than 80% [1]: 4.5%
inhibition of Pkd1 WT kinase (in words) [22]: weakly inhibited at higher drug concentrations
inhibition of Ret WT kinase (in words) [23]: weakly inhibited at higher drug concentrations
